Compound activity from PubChem BioAssay.
The sample as a whole holds a higher share of hits than the screen did.
YB-1 expr inh: YB-1 expression inhibition; U2OS, qRT-PCR YB-1 vs CDIP delta delta Cp, 16 h; active compounds read high; zero = DMSO, each unit about twofold; delta delta Cp (YB-1 minus CDIP) (no concentration beside the values); hit rate 0.37% among 30,000; AID 434959;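 active = delta delta Cp rounded down to an integer at or above 3, about 3 SD of DMSO wells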;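 note: higher means less YB-1 transcript or more CDIP transcript relative to DMSO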
INS-1E rescue: rescue of cytokine-induced death in INS-1E beta cells; AID 488910; protection from cytokine-induced ATP loss, % at 10 µM; hit rate 0.1% among 20,000; INS-1E cytokine-induced death, ATP luminescence, 48 h; normalised: neutral wells 0, positive control 100;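 active = mean replicate protection from cytokine-induced ATP loss at least 50% and at least 75% of replicates each reaching 50%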
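Assay system: INS-1E rat cells / Quantity: 8000 cells per well / Medium: RPMI without phenol red, 5% FBS / Probe or stimulus: three-cytokine cocktail (IFN-γ, TNF-α, IL-1β) / Dosing: one compound concentration, pin transfer / Timing: 48 h co-treatment, 10 min post-lysis read / Technique: CellTiter-Glo luminescence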
T cruzi HTS: blocks T. cruzi growth inside host cells | hit rate 4.9% among 22,000 | intracellular Trypanosoma cruzi in host cells, plate reader | activity score (inhibition), % at 5.01 µM; in the data active = activity score above about 55%;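 note: parasites and compound incubated about four days before reading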
Each line names hits and unclear results; the compound was inactive in the other large screens.

C[C@H](CO)N1C[C@H](C)[C@H](CN(C)S(=O)(=O)c2ccc(F)cc2)Oc2c(NC(=O)CCCCCC(=O)Nc3ccccc3N)cccc2C1=O	T cruzi HTS 63
Oc1ccc([C@@H]2Oc3cc(O)cc(O)c3C[C@@H]2O)cc1	none (no result: INS-1E rescue, T cruzi HTS)
C[C@@H]1CN([C@H](C)CO)C(=O)Cc2cc(NC(=O)Nc3ccc(C(F)(F)F)cc3)ccc2O[C@@H]1CN(C)Cc1ccc(Cl)c(Cl)c1	T cruzi HTS 65
C[C@@H]1CCCCO[C@H](CN(C)Cc2ccc(C(=O)Nc3ccccc3N)cc2)[C@@H](C)CN([C@H](C)CO)C(=O)c2cc(NS(=O)(=O)c3ccc(F)cc3)ccc2O1	none
CC(C)[C@@H]1C=C(C(=O)O)O[C@H](OCc2ccc(CO)cc2)C1	none (no result: INS-1E rescue, T cruzi HTS)
C[C@@H]1CN([C@@H](C)CO)C(=O)c2cc(NC(=O)Nc3ccc(C(F)(F)F)cc3)ccc2O[C@H]1CN(C)S(=O)(=O)c1cccs1	T cruzi HTS 71
CCc1ccc(/C=N/n2c(C)nnc2-n2nc(C)cc2C)cc1	none (no result: INS-1E rescue, T cruzi HTS)
C[C@H]1CN([C@@H](C)CO)C(=O)c2cccc(NC(=O)CCCCCC(=O)Nc3ccccc3N)c2O[C@H]1CN(C)Cc1ccc(-c2ccccc2)cc1	T cruzi HTS 68
N=c1oc2ccc3ccccc3c2cc1C(=O)Nc1ccccc1	none (no result: INS-1E rescue, T cruzi HTS)
C[C@H]1CN([C@@H](C)CO)C(=O)Cc2cc(NS(=O)(=O)c3cccs3)ccc2O[C@@H]1CN(C)S(=O)(=O)c1ccc(Cl)cc1	none
C[C@H]1CN([C@@H](C)CO)C(=O)Cc2cc(NS(=O)(=O)c3cccs3)ccc2O[C@@H]1CN(C)S(=O)(=O)c1ccccc1	none
C[C@@H]1CCCCO[C@@H](CN(C)Cc2ccc(C(=O)Nc3ccccc3N)cc2)[C@@H](C)CN([C@H](C)CO)C(=O)c2cc(NS(C)(=O)=O)ccc2O1	T cruzi HTS 56
Cc1ccsc1/C=N/NC(=O)CCCCCC(=O)O	none
CC(C)[C@H]1C=C(C(=O)NCc2ccccc2)O[C@@H](OCc2ccc(CO)cc2)C1	YB-1 expr inh 7.59 (no result: INS-1E rescue, T cruzi HTS)
C[C@@H]1CN([C@@H](C)CO)C(=O)c2cccc(NC(=O)CCCCCC(=O)Nc3ccccc3N)c2O[C@@H]1CN(C)S(=O)(=O)c1ccc(F)cc1	none
C[C@@H]1CN([C@@H](C)CO)C(=O)c2cc(N(C)C)ccc2O[C@@H]1CN(C)Cc1ccc(Cl)c(Cl)c1	T cruzi HTS 64
C[C@@H]1CN([C@H](C)CO)C(=O)c2cc(N(C)C)ccc2O[C@@H]1CN(C)Cc1ccc(Cl)c(Cl)c1	none
COC(=O)c1ccc([C@H]2C(C#N)=C(N)C(C#N)(C#N)C3=CCC(C(C)(C)C)C[C@@H]32)cc1 (some centres undefined)	none (no result: INS-1E rescue, T cruzi HTS)
COc1ccc(C(=O)Nc2ccc(C(O)(C(F)(F)F)C(F)(F)F)cc2)cc1	none (no result: INS-1E rescue, T cruzi HTS)
C[C@H](CO)N1C[C@H](C)[C@@H](CN(C)Cc2ccc(C(=O)Nc3ccccc3N)cc2)Oc2c(NC(=O)Nc3ccc(F)cc3)cccc2C1=O	none
Cc1cc(C(=O)Nc2cccc3c2O[C@@H](CN(C)Cc2ccc(-c4ccccc4)cc2)[C@@H](C)CN([C@H](C)CO)C3=O)n(C)n1	T cruzi HTS 64
C[C@@H]1CN([C@@H](C)CO)C(=O)Cc2cc(NC(=O)NC3CCCCC3)ccc2O[C@@H]1CN(C)Cc1ccc(Cl)c(Cl)c1	none
C[C@H]1CN([C@@H](C)CO)C(=O)c2cc(NC(=O)Nc3ccc(C(F)(F)F)cc3)ccc2O[C@@H]1CN(C)S(=O)(=O)c1cccs1	none
Cc1ccc(C(=O)Nc2cc3ccccc3oc2=O)cc1	none (no result: INS-1E rescue, T cruzi HTS)
C[C@H](CO)N1C[C@H](C)[C@H](CN(C)Cc2ccc(-c3ccccc3)cc2)Oc2ccc(NC(=O)Nc3ccccc3)cc2CC1=O	T cruzi HTS inconclusive
C[C@H](CO)N1C[C@H](C)[C@@H](CN(C)S(=O)(=O)c2cccs2)Oc2c(NC(=O)Nc3ccc(C(F)(F)F)cc3)cccc2C1=O	none
C[C@@H]1CN([C@H](C)CO)C(=O)c2cccc(NC(=O)CCCCCC(=O)Nc3ccccc3N)c2O[C@H]1CN(C)Cc1ccncc1	none
Fc1cccc(Cl)c1CSC1=NCCN1	none (no result: INS-1E rescue, T cruzi HTS)
C[C@@H]1CN([C@@H](C)CO)C(=O)Cc2cc(NC(=O)Nc3ccc(F)cc3)ccc2O[C@@H]1CN(C)Cc1ccc(-c2ccccc2)cc1	T cruzi HTS 61.0
C[C@@H]1CCCCO[C@@H](CN(C)Cc2ccc(Cl)c(Cl)c2)[C@@H](C)CN([C@H](C)CO)C(=O)c2cc(NC(=O)Nc3ccc(F)cc3)ccc2O1	T cruzi HTS 67
O=C(O)c1cc(C23CC4CC(CC(C4)C2)C3)ccc1O	none (no result: INS-1E rescue, T cruzi HTS)
CC(C)c1ccc(NCC(O)CSc2ccccc2)cc1 (centres undefined)	none (no result: INS-1E rescue, T cruzi HTS)
Cc1ccc(S(=O)(=O)N(C)C[C@@H]2Oc3c(NC(=O)CCCCCC(=O)Nc4ccccc4N)cccc3C(=O)N([C@H](C)CO)C[C@@H]2C)cc1	T cruzi HTS 73
C[C@H]1CN([C@@H](C)CO)C(=O)Cc2cc(NC(=O)Nc3ccc(C(F)(F)F)cc3)ccc2O[C@H]1CN(C)Cc1ccc(Cl)c(Cl)c1	T cruzi HTS 78
C=CCSc1ncc2c(=S)[nH]c(=S)[nH]c2n1	none (no result: INS-1E rescue, T cruzi HTS)
C[C@@H]1CN([C@H](C)CO)C(=O)c2cccc(NC(=O)Nc3ccccc3)c2O[C@H]1CN(C)Cc1ccc(C(=O)O)cc1	none
N#Cc1cccc2cccc(Sc3ccccc3)c12	none (no result: INS-1E rescue, T cruzi HTS)
